14-3-3 Bad PPI: disrupts binding of bovine 14-3-3 zeta to phospho-Bad peptide | P63103 | TR-FRET 14-3-3zeta/Dy647-pBad peptide displacement, 1 h | inhibition, % at 21.7 µM | hit rate 0.71% among 220,000 | AID 781;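 active means inhibition above about 70%, limit read from the data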
eIF4E-4G inh: inhibitors of eIF4E and eIF4G interaction in translation initiation | inhibition, % at 21.7 µM | hit rate 0.37% among 220,000 | TR-FRET eIF4E-eIF4GI(517-606) binding, 2 h;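 active means inhibition above about 30%, limit read from the data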
Target sequence (P63073 whole entry, looked up): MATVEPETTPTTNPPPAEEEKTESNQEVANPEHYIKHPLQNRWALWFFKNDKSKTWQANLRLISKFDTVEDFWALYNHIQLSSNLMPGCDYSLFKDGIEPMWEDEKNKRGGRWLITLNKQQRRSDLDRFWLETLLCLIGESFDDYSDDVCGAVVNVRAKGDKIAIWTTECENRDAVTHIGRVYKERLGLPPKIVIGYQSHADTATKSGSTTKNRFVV
Target sequence (Q04637 whole entry, looked up): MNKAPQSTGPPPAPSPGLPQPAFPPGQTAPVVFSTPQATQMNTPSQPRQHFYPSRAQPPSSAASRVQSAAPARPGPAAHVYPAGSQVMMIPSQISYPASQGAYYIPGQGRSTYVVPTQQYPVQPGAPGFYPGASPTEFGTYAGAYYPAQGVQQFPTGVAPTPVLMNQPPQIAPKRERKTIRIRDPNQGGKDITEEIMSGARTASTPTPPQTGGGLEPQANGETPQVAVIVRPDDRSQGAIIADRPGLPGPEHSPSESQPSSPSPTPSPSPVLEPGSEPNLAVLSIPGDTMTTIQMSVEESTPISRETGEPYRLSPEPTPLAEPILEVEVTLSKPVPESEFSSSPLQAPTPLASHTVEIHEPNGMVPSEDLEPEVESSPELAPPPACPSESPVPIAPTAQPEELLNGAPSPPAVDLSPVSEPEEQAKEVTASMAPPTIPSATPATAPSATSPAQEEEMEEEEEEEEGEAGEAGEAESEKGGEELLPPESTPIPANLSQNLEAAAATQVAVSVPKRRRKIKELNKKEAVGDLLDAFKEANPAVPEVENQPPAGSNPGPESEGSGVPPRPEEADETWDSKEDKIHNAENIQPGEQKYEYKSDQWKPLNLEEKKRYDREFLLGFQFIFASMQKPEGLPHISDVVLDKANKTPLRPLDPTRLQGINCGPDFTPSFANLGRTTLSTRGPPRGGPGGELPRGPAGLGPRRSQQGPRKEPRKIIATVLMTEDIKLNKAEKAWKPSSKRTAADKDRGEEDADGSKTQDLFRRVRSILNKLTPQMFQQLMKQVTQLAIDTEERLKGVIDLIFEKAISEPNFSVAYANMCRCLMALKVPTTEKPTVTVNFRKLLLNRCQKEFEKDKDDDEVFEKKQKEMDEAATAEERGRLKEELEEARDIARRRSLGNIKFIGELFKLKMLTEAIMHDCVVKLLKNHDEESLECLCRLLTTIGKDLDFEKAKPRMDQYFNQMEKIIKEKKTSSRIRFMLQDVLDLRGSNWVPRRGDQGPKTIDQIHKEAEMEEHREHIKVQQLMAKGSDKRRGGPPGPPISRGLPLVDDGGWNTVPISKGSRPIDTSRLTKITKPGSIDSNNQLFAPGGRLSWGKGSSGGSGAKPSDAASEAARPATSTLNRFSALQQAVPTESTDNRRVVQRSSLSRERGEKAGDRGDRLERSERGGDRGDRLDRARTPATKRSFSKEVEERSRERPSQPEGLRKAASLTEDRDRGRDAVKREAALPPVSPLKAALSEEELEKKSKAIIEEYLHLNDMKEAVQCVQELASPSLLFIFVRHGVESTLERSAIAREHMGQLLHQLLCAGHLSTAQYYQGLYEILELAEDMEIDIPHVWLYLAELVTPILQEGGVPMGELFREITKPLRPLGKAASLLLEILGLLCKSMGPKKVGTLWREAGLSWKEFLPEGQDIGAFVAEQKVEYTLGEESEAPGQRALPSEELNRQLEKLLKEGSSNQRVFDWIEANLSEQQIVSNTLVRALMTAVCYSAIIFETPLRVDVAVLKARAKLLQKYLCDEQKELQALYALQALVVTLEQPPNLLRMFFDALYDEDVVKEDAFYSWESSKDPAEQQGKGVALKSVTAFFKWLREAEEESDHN
PKD1 inh: blocks activity of human protein kinase D1 | inhibition, % (no concentration beside the values) | hit rate 0.056% among 200,000 | Q15139 | PKD1 kinase fluorescence polarization assay
EBV gp42 inh: EBV gp42 inhibition | Q1HVG2 | Fluorescence polarization binding assay, mP read-out | inhibition, % (tested at 21.74 µM) | hit rate 0.42% among 220,000
RBBP9 inh: inhibitors of human serine hydrolase RBBP9 | recombinant RBBP9, FP-Rh probe fluorescence polarization | inhibition, % at 7.94 µM | hit rate 0.2% among 220,000;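 active means inhibition above the campaign mean of all tested compounds plus 3 SD, cut at about 14% in these data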
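System: RBBP9 protein | Quantity: 2.5 µM RBBP9 dispensing solution, before mixing | Reagent: FP-Rh probe, 375 nM dispensing solution | Timing: Enzyme-compound preincubation 30 min, then probe labeling 45 min, 25 °C | Measured by: Fluorescence polarization | Read-out: % inhibition | Replication: One well per compound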
Hits are given with their value; [ ] = dose if it differs, or a comment. Sampled rows, rich in hits. Any-hit rate of the full collection: about 1.6%. Unless noted, no stated cut-off is given here; in the data, active means inhibition above about 50%; inactive means the rest.

How did Cc1cc(C)c2c(N)c(C(=O)c3cccc(Cl)c3)sc2n1 do in these assays?
14-3-3 Bad PPI: inactive; eIF4E-4G inh: inactive; PKD1 inh: inactive; EBV gp42 inh: inactive; RBBP9 inh: inactive

Results for CC(=O)NC(NC(=S)Nc1cccc(Br)c1)C(Cl)(Cl)Cl (stereo unspecified) ?
14-3-3 Bad PPI: inactive; eIF4E-4G inh: inactive; EBV gp42 inh: inactive; RBBP9 inh: inactive

How did COc1ccc(CCNC(=O)Cn2cnc3c(cnn3-c3ccccc3Cl)c2=O)cc1OC do in these assays?
14-3-3 Bad PPI: inactive; eIF4E-4G inh: 31[fluorescence artefact?]; PKD1 inh: inactive; EBV gp42 inh: inactive; RBBP9 inh: inactive

Results for O=C(NCc1ccc2c(c1)OCO2)c1cc(=O)[nH]c2ccccc12 ?
14-3-3 Bad PPI: inactive; eIF4E-4G inh: inactive; EBV gp42 inh: inactive; RBBP9 inh: inactive

What do the screens show for `O=C1/C(=C/c2cccc(Br)c2)SC(=S)N1/N=C/c1cc([N+](=O)[O-])ccc1O`?
14-3-3 Bad PPI: inactive; eIF4E-4G inh: inactive; EBV gp42 inh: inactive; RBBP9 inh: inactive

Results for CCOCCCNCC(=O)Nc1ccccc1N1CCOCC1 ?
14-3-3 Bad PPI: 71; eIF4E-4G inh: inactive; PKD1 inh: inactive; EBV gp42 inh: inactive; RBBP9 inh: inactive

Results for N=c1sccn1CC(=O)Nc1ccc([N+](=O)[O-])cc1Cl ?
14-3-3 Bad PPI: inactive; eIF4E-4G inh: inactive; EBV gp42 inh: inactive; RBBP9 inh: inactive

What do the screens show for `O=C(COC(=O)c1cccc(Cl)c1)Nc1cc(Cl)ccc1Oc1ccccc1`?
14-3-3 Bad PPI: inactive; eIF4E-4G inh: inactive; PKD1 inh: inactive; EBV gp42 inh: inactive; RBBP9 inh: inactive

How did COc1cccc(OC)c1OCCCCc1c(C)n[nH]c1C do in these assays?
14-3-3 Bad PPI: inactive; eIF4E-4G inh: inactive; PKD1 inh: inactive; EBV gp42 inh: inactive; RBBP9 inh: inactive

What do the screens show for `O=C(NC1=NCCS1)C12CC3CC(CC(C3)C1)C2`?
14-3-3 Bad PPI: inactive; eIF4E-4G inh: inactive; PKD1 inh: inactive; EBV gp42 inh: inactive; RBBP9 inh: inactive

How did CC(=O)N/N=C/c1cc(C(C)(C)C)cc(/C=N/NC(C)=O)c1O do in these assays?
14-3-3 Bad PPI: inactive; eIF4E-4G inh: inactive; PKD1 inh: inactive; EBV gp42 inh: 67; RBBP9 inh: inactive

What do the screens show for `Cc1ccsc1C(=O)N/N=C/c1ccc2c(c1)OCO2`?
14-3-3 Bad PPI: inactive; eIF4E-4G inh: inactive; PKD1 inh: inactive; EBV gp42 inh: inactive; RBBP9 inh: inactive

How did O=S(=O)(Cc1ccccc1)NCC1CCCN(Cc2ccc3nonc3c2)C1 (stereo unspecified) do in these assays?
14-3-3 Bad PPI: inactive; eIF4E-4G inh: inactive; PKD1 inh: inactive; EBV gp42 inh: inactive; RBBP9 inh: inactive

How did Cc1nc2ccccn2c1C(=O)NN=C1C2CC3CC(C2)CC1C3 do in these assays?
14-3-3 Bad PPI: inactive; eIF4E-4G inh: inactive; PKD1 inh: inactive; EBV gp42 inh: inactive; RBBP9 inh: inactive

Results for C/C=C(\C)C(=O)NCCN1C2=NC[C@@H](Cc3ccccc3)N2C[C@H]1Cc1ccc(O)cc1 ?
14-3-3 Bad PPI: inactive; eIF4E-4G inh: inactive; PKD1 inh: inactive; EBV gp42 inh: inactive; RBBP9 inh: inactive

What do the screens show for `COc1ccc(/C=C2\C(=O)NC(=S)N2C(=O)c2ccc(C)cc2)cc1`?
14-3-3 Bad PPI: 78.8[fluorescence artefact?]; eIF4E-4G inh: inactive; PKD1 inh: inactive; EBV gp42 inh: inactive; RBBP9 inh: inactive

How did Cc1cc(NC(=O)CSc2nnc(C)n2-c2ccccc2C)no1 do in these assays?
14-3-3 Bad PPI: inactive; eIF4E-4G inh: inactive; PKD1 inh: inactive; EBV gp42 inh: inactive; RBBP9 inh: inactive

How did COc1cccc(C(=O)NC2CC3CCCC(C2)N3CC(=O)Nc2ccccc2)c1 (stereo unspecified) do in these assays?
14-3-3 Bad PPI: 83[fluorescence artefact?]; eIF4E-4G inh: inactive; PKD1 inh: inactive; EBV gp42 inh: inactive; RBBP9 inh: inactive

What do the screens show for `Cc1ccc(CSc2nc3ccccc3c(=O)[nH]2)cc1`?
14-3-3 Bad PPI: 71; eIF4E-4G inh: inactive; PKD1 inh: inactive; EBV gp42 inh: inactive; RBBP9 inh: inactive

How did CN1CCN(CCC(=O)N2c3ccccc3Sc3ccc(C(F)(F)F)cc32)CC1 do in these assays?
14-3-3 Bad PPI: 80.2; eIF4E-4G inh: inactive; PKD1 inh: inactive; EBV gp42 inh: inactive; RBBP9 inh: inactive

How did CCOc1ccc(Cn2c3ccc(OC)cc3c3nc4ccccc4nc32)cc1OC do in these assays?
14-3-3 Bad PPI: inactive; eIF4E-4G inh: inactive; PKD1 inh: inactive; EBV gp42 inh: 56.0; RBBP9 inh: inactive

What do the screens show for `CCN(CC)c1ccc(/C=C/C(=O)c2ccc(Br)cc2)cc1`?
14-3-3 Bad PPI: inactive; eIF4E-4G inh: inactive; PKD1 inh: inactive; EBV gp42 inh: active; RBBP9 inh: inactive

Results for CN=C(Nc1ccc(Br)cc1)SC1CC(=O)N(c2ccc(OC)cc2)C1=O (stereo unspecified) ?
14-3-3 Bad PPI: inactive; eIF4E-4G inh: inactive; PKD1 inh: inactive; EBV gp42 inh: inactive; RBBP9 inh: inactive

Results for O=c1nc(Nc2ccc(Br)cc2)sc2ccc([N+](=O)[O-])cc12 ?
14-3-3 Bad PPI: 95; eIF4E-4G inh: inactive; EBV gp42 inh: inactive; RBBP9 inh: inactive

Results for CCC(=O)Nc1ccccc1C(=O)OCC(=O)c1cccc2ccccc12 ?
14-3-3 Bad PPI: 85[fluorescence artefact?]; eIF4E-4G inh: inactive; PKD1 inh: inactive; EBV gp42 inh: inactive; RBBP9 inh: inactive

Results for CCN1CCN(CCOc2ccccc2-c2ccccc2)CC1 ?
14-3-3 Bad PPI: inactive; eIF4E-4G inh: inactive; PKD1 inh: inactive; EBV gp42 inh: inactive; RBBP9 inh: inactive

How did CC1CCCCN1C(=S)NC(=O)c1cccs1 (stereo unspecified) do in these assays?
14-3-3 Bad PPI: inactive; eIF4E-4G inh: 92; EBV gp42 inh: inactive; RBBP9 inh: inactive

How did Cn1c2ccccc2c2cnn(CC(=O)Nc3ccccc3Br)c(=O)c21 do in these assays?
14-3-3 Bad PPI: 73.6; eIF4E-4G inh: inactive; EBV gp42 inh: inactive; RBBP9 inh: inactive

What do the screens show for `Cc1cccc(C)c1N1CCN(c2nc(N(C)C)oc(=O)c2C#N)CC1`?
14-3-3 Bad PPI: inactive; eIF4E-4G inh: inactive; PKD1 inh: inactive; EBV gp42 inh: inactive; RBBP9 inh: inactive

What do the screens show for `O=C(N/N=C/c1ccc2c(c1)OCO2)c1sc2cc(Cl)ccc2c1Cl`?
14-3-3 Bad PPI: inactive; eIF4E-4G inh: 30; PKD1 inh: inactive; EBV gp42 inh: inactive; RBBP9 inh: inactive

Results for CCN1C(=O)/C(=C/C2=Cc3ccccc3OC2C)SC1=S (stereo unspecified) ?
14-3-3 Bad PPI: inactive; eIF4E-4G inh: inactive; EBV gp42 inh: 52; RBBP9 inh: inactive

Results for CCn1ccnc1CN1CCN(CCC(C)C)C(CCO)C1 (stereo unspecified) ?
14-3-3 Bad PPI: inactive; eIF4E-4G inh: inactive; PKD1 inh: inactive; EBV gp42 inh: inactive; RBBP9 inh: inactive

Results for COc1ccc(-c2c(C#N)c(N)nc3sc(C(=O)c4ccccc4)c(N)c23)cc1 ?
14-3-3 Bad PPI: inactive; eIF4E-4G inh: inactive; PKD1 inh: inactive; EBV gp42 inh: 81; RBBP9 inh: inactive

Results for CCOC(=O)c1oc2ccc(/C=N/O)c(Cl)c2c1C ?
14-3-3 Bad PPI: inactive; eIF4E-4G inh: inactive; PKD1 inh: inactive; EBV gp42 inh: inactive; RBBP9 inh: inactive

Assay outcomes: PubChem BioAssay, several laboratories
